Test results as given in ChEMBL document CHEMBL1157620, “1-(Aryl)-6-[alkoxyalkyl]-3-azabicyclo[3.1.0]hexanes and 6-(aryl)-6-[alkoxyalkyl]-3-azabicyclo[3.1.0]hexanes: a new series of potent and selective triple reuptake inhibitors” (J Med Chem, 2010).

Target: Sodium-dependent noradrenaline transporter (Homo sapiens, UniProt P23975)
Experiment: Displacement of [3H]nisoxetine from human recombinant NET expressed in BacMam virus-transduced cells by scintillation proximity assay
Assay type: cell-based
Outline: (§1)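 BacMam-transduced membranes in SPA format. SERT: 1 mg/mL beads, 6 μg/mL membranes, 3 nM [3H]citalopram. NET: 2 mg/mL beads, 40 μg/mL membranes, 10 nM [3H]nisoxetine. Incubated overnight at room temperature; pKi from pIC50 by Cheng-Prusoff.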

Sodium-dependent noradrenaline transporter, sequence (P23975 whole entry): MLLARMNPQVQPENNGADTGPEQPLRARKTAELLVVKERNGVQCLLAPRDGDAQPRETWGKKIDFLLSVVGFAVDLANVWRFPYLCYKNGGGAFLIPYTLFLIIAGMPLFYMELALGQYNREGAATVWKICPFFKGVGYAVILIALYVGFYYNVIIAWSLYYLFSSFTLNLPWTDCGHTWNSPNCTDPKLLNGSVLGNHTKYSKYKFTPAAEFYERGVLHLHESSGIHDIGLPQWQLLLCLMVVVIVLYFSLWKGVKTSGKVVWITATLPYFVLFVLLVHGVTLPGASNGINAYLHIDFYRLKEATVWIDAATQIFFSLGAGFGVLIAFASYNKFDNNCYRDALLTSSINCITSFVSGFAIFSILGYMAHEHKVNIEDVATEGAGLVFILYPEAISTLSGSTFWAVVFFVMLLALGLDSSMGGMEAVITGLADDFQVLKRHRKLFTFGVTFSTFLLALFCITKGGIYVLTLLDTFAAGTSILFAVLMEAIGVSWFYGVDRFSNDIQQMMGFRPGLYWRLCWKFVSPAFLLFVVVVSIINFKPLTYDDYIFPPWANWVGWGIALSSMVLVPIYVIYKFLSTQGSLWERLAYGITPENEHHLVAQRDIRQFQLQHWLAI

**Q.** With CSC[C@H]1[C@@H]2CNC[C@@]21c1ccc(Cl)c(Cl)c1 (relative stereo) as the molecule, how does the Ki read?
**A.** The Ki was 1.58 nM.

**Q.** Clc1ccc([C@]23CNC[C@H]2[C@@H]3COCC2CC2)cc1Cl (relative stereo) was tested. Which Ki did it give?
**A.** Its Ki is 15.8 nM.

**Q.** With CCCOC[C@H]1[C@@H]2CNC[C@@]21c1ccc(Cl)c(Cl)c1 (relative stereo) as the molecule, how does the Ki read?
**A.** The Ki was 31.6 nM.

**Q.** With CC(C)OC[C@H]1[C@@H]2CNC[C@@]21c1ccc(Cl)c(Cl)c1 (relative stereo) as the molecule, how does the Ki read?
**A.** Its Ki is 200 nM.

**Q.** Which Ki does the source give for CCOC[C@H]1[C@@H]2CN(C)C[C@]12c1ccc(Cl)c(Cl)c1 (relative stereo) here?
**A.** Its Ki is 15.8 nM.

**Q.** For Clc1ccc([C@]23CNC[C@H]2[C@@H]3COC2CCC2)cc1Cl (relative stereo), which Ki is on record?
**A.** Its Ki is 0.501 nM.

**Q.** How did the Ki turn out when COC[C@H]1[C@@H]2CNC[C@@]21c1ccc2ccccc2c1 (relative stereo) was run?
**A.** The Ki was 316 nM.

**Q.** Clc1ccc([C@@]23CNC[C@@H]2[C@H]3COC2CCC2)cc1Cl (stereo in doubt) was tested. Which Ki did it give?
**A.** The Ki was 158 nM.

**Q.** Which Ki does the source give for COC[C@H]1[C@@H]2CNC[C@@]21c1ccc(Cl)c(Cl)c1 (stereo in doubt) here?
**A.** Its Ki is 3.16 nM.

**Q.** Clc1ccc([C@]23CNC[C@H]2[C@@H]3COC2CCCC2)cc1Cl (stereo in doubt) was tested. Which Ki did it give?
**A.** Its Ki is 0.794 nM.

**Q.** Clc1ccc([C@@]23CNC[C@@H]2[C@H]3COC2CCCC2)cc1Cl (stereo in doubt) was tested. Which Ki did it give?
**A.** The Ki was 12.6 nM.

**Q.** Which Ki does the source give for Cc1csc(C[C@H]2[C@@H]3CNC[C@@]32c2ccc(Cl)c(Cl)c2)n1 (stereo in doubt) here?
**A.** Its Ki is 0.316 nM.

**Q.** For CCCOC[C@@H]1[C@H]2CNC[C@]21c1ccc(Cl)c(Cl)c1 (stereo in doubt), which Ki is on record?
**A.** Its Ki is 0.631 nM.

**Q.** With CSC[C@H]1[C@@H]2CNC[C@@]21c1ccc(Cl)c(Cl)c1 (stereo in doubt) as the molecule, how does the Ki read?
**A.** Its Ki is 5.01 nM.

**Q.** Which Ki does the source give for CSC[C@@H]1[C@H]2CNC[C@]21c1ccc(Cl)c(Cl)c1 (stereo in doubt) here?
**A.** The Ki was 316 nM.

**Q.** COC[C@@H]1[C@H]2CNC[C@]21c1ccc(Cl)c(Cl)c1 (stereo in doubt) was tested. Which Ki did it give?
**A.** Its Ki is 224 nM.

**Q.** Which Ki does the source give for Clc1ccc([C@]23CNC[C@H]2[C@@H]3COCC2CC2)cc1Cl (stereo in doubt) here?
**A.** The Ki was 1.95 nM.

**Q.** How did the Ki turn out when CCCOC[C@H]1[C@@H]2CNC[C@@]21c1ccc(Cl)c(Cl)c1 (stereo in doubt) was run?
**A.** The Ki was 0.501 nM.

**Q.** With CC(C)OC[C@H]1[C@@H]2CNC[C@@]21c1ccc(Cl)c(Cl)c1 (stereo in doubt) as the molecule, how does the Ki read?
**A.** The Ki was 0.398 nM.

**Q.** How did the Ki turn out when Cc1csc(C[C@@H]2[C@H]3CNC[C@]32c2ccc(Cl)c(Cl)c2)n1 (stereo in doubt) was run?
**A.** The Ki was 79.4 nM.

**Q.** How did the Ki turn out when Clc1ccc([C@]23CNC[C@H]2[C@@H]3COC2CCC2)cc1Cl (stereo in doubt) was run?
**A.** Its Ki is 1.26 nM.

**Q.** For COC[C@H]1[C@@H]2CNC[C@@]21c1ccc2ccccc2c1 (stereo in doubt), which Ki is on record?
**A.** The Ki was 1 nM.

Target: Sodium-dependent serotonin transporter (Homo sapiens, UniProt P31645)
Experiment: Displacement of [3H]citalopram from human recombinant SERT expressed in BacMam virus-transduced cells by scintillation proximity assay
Assay type: cell-based
Outline: as §1

Sodium-dependent serotonin transporter, sequence (P31645 whole entry): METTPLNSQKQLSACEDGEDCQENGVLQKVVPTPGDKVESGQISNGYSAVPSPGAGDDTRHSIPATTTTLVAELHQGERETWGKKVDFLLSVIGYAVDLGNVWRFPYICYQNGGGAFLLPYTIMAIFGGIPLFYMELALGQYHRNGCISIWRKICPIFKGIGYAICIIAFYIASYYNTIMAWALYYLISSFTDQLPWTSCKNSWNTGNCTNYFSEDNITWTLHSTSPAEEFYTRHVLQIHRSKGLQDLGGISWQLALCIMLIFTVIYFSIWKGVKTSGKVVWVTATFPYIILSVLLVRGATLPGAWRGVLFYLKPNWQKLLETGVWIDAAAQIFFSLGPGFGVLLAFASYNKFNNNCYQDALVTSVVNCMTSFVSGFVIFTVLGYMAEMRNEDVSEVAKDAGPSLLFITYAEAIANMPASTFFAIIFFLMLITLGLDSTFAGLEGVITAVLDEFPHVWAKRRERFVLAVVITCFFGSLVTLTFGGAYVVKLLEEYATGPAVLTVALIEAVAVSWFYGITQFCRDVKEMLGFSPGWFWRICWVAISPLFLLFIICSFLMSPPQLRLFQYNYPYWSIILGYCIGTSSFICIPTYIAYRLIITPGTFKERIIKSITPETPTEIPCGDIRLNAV

**Q.** With CSC[C@H]1[C@@H]2CNC[C@@]21c1ccc(Cl)c(Cl)c1 (relative stereo) as the molecule, how does the Ki read?
**A.** The Ki was 0.398 nM.

**Q.** Clc1ccc([C@]23CNC[C@H]2[C@@H]3COCC2CC2)cc1Cl (relative stereo) was tested. Which Ki did it give?
**A.** The Ki was 5.01 nM.

**Q.** Which Ki does the source give for CCCOC[C@H]1[C@@H]2CNC[C@@]21c1ccc(Cl)c(Cl)c1 (relative stereo) here?
**A.** The Ki was 9.55 nM.

**Q.** For CC(C)OC[C@H]1[C@@H]2CNC[C@@]21c1ccc(Cl)c(Cl)c1 (relative stereo), which Ki is on record?
**A.** The Ki was 39.8 nM.

**Q.** Which Ki does the source give for CCOC[C@H]1[C@@H]2CN(C)C[C@]12c1ccc(Cl)c(Cl)c1 (relative stereo) here?
**A.** The Ki was 1.26 nM.

**Q.** For Clc1ccc([C@]23CNC[C@H]2[C@@H]3COC2CCC2)cc1Cl (relative stereo), which Ki is on record?
**A.** The Ki was 0.316 nM.

**Q.** How did the Ki turn out when COC[C@H]1[C@@H]2CNC[C@@]21c1ccc2ccccc2c1 (relative stereo) was run?
**A.** The Ki was 12.6 nM.

**Q.** With Clc1ccc([C@@]23CNC[C@@H]2[C@H]3COC2CCC2)cc1Cl (stereo in doubt) as the molecule, how does the Ki read?
**A.** Its Ki is 25.1 nM.

**Q.** Which Ki does the source give for COC[C@H]1[C@@H]2CNC[C@@]21c1ccc(Cl)c(Cl)c1 (stereo in doubt) here?
**A.** Its Ki is 1.51 nM.

**Q.** Clc1ccc([C@]23CNC[C@H]2[C@@H]3COC2CCCC2)cc1Cl (stereo in doubt) was tested. Which Ki did it give?
**A.** Its Ki is 0.501 nM.

**Q.** Which Ki does the source give for Clc1ccc([C@@]23CNC[C@@H]2[C@H]3COC2CCCC2)cc1Cl (stereo in doubt) here?
**A.** Its Ki is 7.94 nM.

**Q.** Cc1csc(C[C@H]2[C@@H]3CNC[C@@]32c2ccc(Cl)c(Cl)c2)n1 (stereo in doubt) was tested. Which Ki did it give?
**A.** The Ki was 0.2 nM.

**Q.** With CCCOC[C@@H]1[C@H]2CNC[C@]21c1ccc(Cl)c(Cl)c1 (stereo in doubt) as the molecule, how does the Ki read?
**A.** Its Ki is 0.251 nM.

**Q.** How did the Ki turn out when CSC[C@H]1[C@@H]2CNC[C@@]21c1ccc(Cl)c(Cl)c1 (stereo in doubt) was run?
**A.** Its Ki is 0.794 nM.

**Q.** Which Ki does the source give for CSC[C@@H]1[C@H]2CNC[C@]21c1ccc(Cl)c(Cl)c1 (stereo in doubt) here?
**A.** The Ki was 25.1 nM.

**Q.** COC[C@@H]1[C@H]2CNC[C@]21c1ccc(Cl)c(Cl)c1 (stereo in doubt) was tested. Which Ki did it give?
**A.** Its Ki is 25.7 nM.

**Q.** For Clc1ccc([C@]23CNC[C@H]2[C@@H]3COCC2CC2)cc1Cl (stereo in doubt), which Ki is on record?
**A.** Its Ki is 0.955 nM.

**Q.** CCCOC[C@H]1[C@@H]2CNC[C@@]21c1ccc(Cl)c(Cl)c1 (stereo in doubt) was tested. Which Ki did it give?
**A.** Its Ki is 0.501 nM.

**Q.** How did the Ki turn out when CC(C)OC[C@H]1[C@@H]2CNC[C@@]21c1ccc(Cl)c(Cl)c1 (stereo in doubt) was run?
**A.** The Ki was 0.2 nM.

**Q.** With Cc1csc(C[C@@H]2[C@H]3CNC[C@]32c2ccc(Cl)c(Cl)c2)n1 (stereo in doubt) as the molecule, how does the Ki read?
**A.** Its Ki is 15.8 nM.

**Q.** With Clc1ccc([C@]23CNC[C@H]2[C@@H]3COC2CCC2)cc1Cl (stereo in doubt) as the molecule, how does the Ki read?
**A.** Its Ki is 0.631 nM.

**Q.** Which Ki does the source give for COC[C@H]1[C@@H]2CNC[C@@]21c1ccc2ccccc2c1 (stereo in doubt) here?
**A.** Its Ki is 0.158 nM.

Target: Sodium-dependent dopamine transporter (Homo sapiens, UniProt Q01959)
Experiment: Displacement of [3H]WIN-35428 from human recombinant DAT expressed in BacMam virus-transduced cells by scintillation proximity assay
Assay type: cell-based

Sodium-dependent dopamine transporter, sequence (Q01959 whole entry): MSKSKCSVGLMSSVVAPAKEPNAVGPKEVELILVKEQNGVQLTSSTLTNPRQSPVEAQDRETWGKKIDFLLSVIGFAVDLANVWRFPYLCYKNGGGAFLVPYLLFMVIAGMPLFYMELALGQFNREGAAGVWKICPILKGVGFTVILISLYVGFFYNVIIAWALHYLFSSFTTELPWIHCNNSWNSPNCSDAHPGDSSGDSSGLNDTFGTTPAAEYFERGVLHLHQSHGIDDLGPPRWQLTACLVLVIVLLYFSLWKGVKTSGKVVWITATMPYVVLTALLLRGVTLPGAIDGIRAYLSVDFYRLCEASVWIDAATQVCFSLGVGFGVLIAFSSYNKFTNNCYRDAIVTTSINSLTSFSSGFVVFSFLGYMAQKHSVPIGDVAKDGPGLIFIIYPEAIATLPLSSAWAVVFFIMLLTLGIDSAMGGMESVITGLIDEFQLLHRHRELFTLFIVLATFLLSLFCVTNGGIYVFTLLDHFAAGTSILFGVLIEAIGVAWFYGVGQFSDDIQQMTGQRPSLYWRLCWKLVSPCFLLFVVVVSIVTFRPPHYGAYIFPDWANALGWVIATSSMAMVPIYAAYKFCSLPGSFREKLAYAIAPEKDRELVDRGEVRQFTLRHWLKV

**Q.** With CSC[C@H]1[C@@H]2CNC[C@@]21c1ccc(Cl)c(Cl)c1 (relative stereo) as the molecule, how does the Ki read?
**A.** The Ki was 39.8 nM.

**Q.** Which Ki does the source give for Clc1ccc([C@]23CNC[C@H]2[C@@H]3COCC2CC2)cc1Cl (relative stereo) here?
**A.** Its Ki is 200 nM.

**Q.** For CCCOC[C@H]1[C@@H]2CNC[C@@]21c1ccc(Cl)c(Cl)c1 (relative stereo), which Ki is on record?
**A.** The Ki was 251 nM.

**Q.** With CC(C)OC[C@H]1[C@@H]2CNC[C@@]21c1ccc(Cl)c(Cl)c1 (relative stereo) as the molecule, how does the Ki read?
**A.** The Ki was 251 nM.

**Q.** How did the Ki turn out when CCOC[C@H]1[C@@H]2CN(C)C[C@]12c1ccc(Cl)c(Cl)c1 (relative stereo) was run?
**A.** The Ki was 39.8 nM.

**Q.** For Clc1ccc([C@]23CNC[C@H]2[C@@H]3COC2CCC2)cc1Cl (relative stereo), which Ki is on record?
**A.** Its Ki is 3.98 nM.

**Q.** COC[C@H]1[C@@H]2CNC[C@@]21c1ccc2ccccc2c1 (relative stereo) was tested. Which Ki did it give?
**A.** The Ki was 398 nM.

**Q.** For Clc1ccc([C@@]23CNC[C@@H]2[C@H]3COC2CCC2)cc1Cl (stereo in doubt), which Ki is on record?
**A.** The Ki was 251 nM.

**Q.** How did the Ki turn out when COC[C@H]1[C@@H]2CNC[C@@]21c1ccc(Cl)c(Cl)c1 (stereo in doubt) was run?
**A.** Its Ki is 110 nM.

**Q.** How did the Ki turn out when Clc1ccc([C@]23CNC[C@H]2[C@@H]3COC2CCCC2)cc1Cl (stereo in doubt) was run?
**A.** The Ki was 6.31 nM.

**Q.** With Clc1ccc([C@@]23CNC[C@@H]2[C@H]3COC2CCCC2)cc1Cl (stereo in doubt) as the molecule, how does the Ki read?
**A.** The Ki was 100 nM.

**Q.** How did the pKi turn out when Cc1csc(C[C@H]2[C@@H]3CNC[C@@]32c2ccc(Cl)c(Cl)c2)n1 (stereo in doubt) was run?
**A.** Its pKi is 7.7.

**Q.** CCCOC[C@@H]1[C@H]2CNC[C@]21c1ccc(Cl)c(Cl)c1 (stereo in doubt) was tested. Which Ki did it give?
**A.** The Ki was 12.6 nM.

**Q.** For CSC[C@H]1[C@@H]2CNC[C@@]21c1ccc(Cl)c(Cl)c1 (stereo in doubt), which Ki is on record?
**A.** Its Ki is 79.4 nM.

**Q.** With CSC[C@@H]1[C@H]2CNC[C@]21c1ccc(Cl)c(Cl)c1 (stereo in doubt) as the molecule, how does the Ki read?
**A.** The Ki was 63.1 nM.

**Q.** COC[C@@H]1[C@H]2CNC[C@]21c1ccc(Cl)c(Cl)c1 (stereo in doubt) was tested. Which Ki did it give?
**A.** The Ki was 513 nM.

**Q.** Clc1ccc([C@]23CNC[C@H]2[C@@H]3COCC2CC2)cc1Cl (stereo in doubt) was tested. Which Ki did it give?
**A.** Its Ki is 25.1 nM.

**Q.** How did the Ki turn out when CCCOC[C@H]1[C@@H]2CNC[C@@]21c1ccc(Cl)c(Cl)c1 (stereo in doubt) was run?
**A.** Its Ki is 20 nM.

**Q.** How did the Ki turn out when CC(C)OC[C@H]1[C@@H]2CNC[C@@]21c1ccc(Cl)c(Cl)c1 (stereo in doubt) was run?
**A.** The Ki was 7.94 nM.

**Q.** How did the Ki turn out when Cc1csc(C[C@@H]2[C@H]3CNC[C@]32c2ccc(Cl)c(Cl)c2)n1 (stereo in doubt) was run?
**A.** Its Ki is 50.1 nM.

**Q.** For Clc1ccc([C@]23CNC[C@H]2[C@@H]3COC2CCC2)cc1Cl (stereo in doubt), which Ki is on record?
**A.** Its Ki is 12.6 nM.

**Q.** COC[C@H]1[C@@H]2CNC[C@@]21c1ccc2ccccc2c1 (stereo in doubt) was tested. Which Ki did it give?
**A.** Its Ki is 50.1 nM.
